Measurements: ChEMBL document CHEMBL1129333, “Synthesis and biological activities of flavonoid derivatives as A3 adenosine receptor antagonists” (J Med Chem, 1996)

Legend:
Adenosine A2 receptor = Adenosine A2 receptor (Rattus norvegicus, UniProt P29276+P30543); experiment: Binding affinity at Adenosine A2 receptor in rat striatal membranes by [3H]-CGS- 21680 displacement.; format: cell membranes, Striatum, Membrane
How it was run: (§1)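 Rat striatal membranes, prepared with adenosine deaminase (3 units/mL) including a 30 min, 30 °C preincubation, ADA also present during radioligand incubation; [3H]CGS 21680 displacement. Test compounds from DMSO stocks, final DMSO ≤1%, at least five concentrations spanning 3 orders of magnitude.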

Adenosine receptor A3 [1] = biological target: T1, Adenosine receptor A3 (Homo sapiens, UniProt P0DMS8); experiment: Binding affinity against human adenosine A3 receptor in HEK293 cells using [125I]AB-MECA […] radioligand.; format: cell-based
T1 sequence (P0DMS8 whole entry): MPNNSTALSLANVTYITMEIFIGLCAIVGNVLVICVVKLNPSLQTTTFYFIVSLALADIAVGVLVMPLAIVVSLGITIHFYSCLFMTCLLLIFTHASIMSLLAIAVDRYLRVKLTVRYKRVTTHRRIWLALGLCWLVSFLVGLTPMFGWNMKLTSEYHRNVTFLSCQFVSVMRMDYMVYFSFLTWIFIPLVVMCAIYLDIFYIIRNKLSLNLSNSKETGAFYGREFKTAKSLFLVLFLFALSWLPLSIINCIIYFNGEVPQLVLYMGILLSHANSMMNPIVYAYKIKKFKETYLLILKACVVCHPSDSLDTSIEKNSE

[2] = biological target: T2, Adenosine receptor A1 (Rattus norvegicus) (UniProt P25099); experiment: Percentage inhibition against Adenosine A1 receptor in rat brain membranes using [3H]-PIA; format: cell membranes; set-up: concentration or dose not given beside the values; conditions: concentration not given here
T2 sequence (whole entry): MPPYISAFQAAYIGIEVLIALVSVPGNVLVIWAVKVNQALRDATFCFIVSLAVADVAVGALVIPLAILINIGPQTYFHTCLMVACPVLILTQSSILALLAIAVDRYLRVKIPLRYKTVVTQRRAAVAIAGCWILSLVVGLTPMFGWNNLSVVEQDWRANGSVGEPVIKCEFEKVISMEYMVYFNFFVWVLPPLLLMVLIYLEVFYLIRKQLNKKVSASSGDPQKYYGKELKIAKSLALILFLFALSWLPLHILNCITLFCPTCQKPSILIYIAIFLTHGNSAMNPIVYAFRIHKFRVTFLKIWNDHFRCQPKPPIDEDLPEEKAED

[3] = biological target: T3, Adenosine A2 receptor (Rattus norvegicus) (UniProt P29276+P30543); experiment: Percent displacement at 10e-4 M against Adenosine A2 receptor in rat striatal membranes using [3H]-CGS- 21680; format: cell membranes; conditions: Striatum, Membrane; how it was run: as §1
[4] = biological target: T2, Adenosine receptor A1 (Rattus norvegicus); experiment: Percent displacement against Adenosine A1 receptor in rat brain membranes using [3H]PIA at 10e-4 M; format: cell membranes
[5] = system: Adenosine A1 receptor (Rattus norvegicus) / A3 receptor (Homo sapiens); experiment: Ratio of binding affinities between rA1 and human A3.
Adenosine receptor A3 [6] = biological target: T4, Adenosine receptor A3 (Rattus norvegicus, UniProt P28647); experiment: (§2) Binding affinity for [125I]AB-MECA against rat Adenosine A3 receptor
T4 sequence (P28647 whole entry): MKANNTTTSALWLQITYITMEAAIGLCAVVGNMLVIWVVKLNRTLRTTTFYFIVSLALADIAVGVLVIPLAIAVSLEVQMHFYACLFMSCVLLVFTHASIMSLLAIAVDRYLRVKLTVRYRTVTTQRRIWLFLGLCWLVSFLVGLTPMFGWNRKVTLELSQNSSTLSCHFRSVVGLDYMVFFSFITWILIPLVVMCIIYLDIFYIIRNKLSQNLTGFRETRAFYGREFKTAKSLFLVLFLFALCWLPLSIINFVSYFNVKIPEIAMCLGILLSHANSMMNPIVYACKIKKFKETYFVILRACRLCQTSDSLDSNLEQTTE

[7] = biological target: Adenylate cyclase type 2 (Rattus norvegicus) (UniProt P26769); experiment: Percent inhibition against adenylyl cyclase was measured using IB-MECA […] at 10E-6; format: functional; conditions: concentration not given here
How it was run: (§3)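 Membranes from CHO cells stably expressing rat A3 receptor (grown in F-12, 10% FBS, 37 °C, 5% CO2); [α-32P]ATP added with 1 μM forskolin and papaverine as phosphodiesterase inhibitor.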

[8] = biological target: Adenylate cyclase type 2 (Rattus norvegicus) (UniProt P26769); experiment: Percent inhibition against adenylyl cyclase was measured using IB-MECA […] at 10E-7; format: functional; conditions: concentration not given here; how it was run: as §3
[9] = biological target: T5, Adenosine receptor A3 (Homo sapiens) (UniProt P0DMS8); experiment: Binding affinity against human Adenosine A3 receptor in HEK293 cells using [125I]AB-MECA […]; format: cell-based
T5 sequence (whole entry): T1 sequence (P0DMS8 whole entry)
How it was run: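 Membranes of HEK-293 cells stably expressing human A3 receptor (0.3 mg protein/mL) in 50 mM Tris, 10 mM Mg2+, 1 mM EDTA, pH 8.0, with 0.3 nM [125I]AB-MECA final. Duplicate 1 h incubations at 25 °C, filtration over GF/B, gamma counting; nonspecific binding with 100 μM (R)-PIA; DMSO ≤1%.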

[10] = biological target: T3, Adenosine A2 receptor (Rattus norvegicus); experiment: Percent inhibition against Adenosine A2 receptor in rat striatal membranes using [3H]-CGS- 21680; format: cell membranes; conditions: Striatum, Membrane, concentration not given here; how it was run: as §1
Adenosine receptor A1 = biological target: T6, Adenosine receptor A1 (Rattus norvegicus, UniProt P25099); experiment: Binding affinity at Adenosine A1 receptor in rat brain membranes by [3H]PIA displacement.; format: cell membranes
T6 sequence (P25099 whole entry): T2 sequence (whole entry)

[11] = biological target: T3, Adenosine A2 receptor (Rattus norvegicus); experiment: Percentage inhibition against Adenosine A2 receptor in rat striatal membranes using [3H]-CGS- 21680; format: cell membranes; conditions: Striatum, Membrane, concentration not given here; how it was run: as §1
[12] = biological target: T2, Adenosine receptor A1 (Rattus norvegicus); experiment: Percent inhibition at 10e-4 M against Adenosine A1 receptor in rat brain membranes using [3H]-PIA; format: cell membranes
[13] = biological target: T7, Adenosine receptor A3 (Rattus norvegicus) (UniProt P28647); experiment: as §2; conditions: concentration not given here
T7 sequence (whole entry): T4 sequence (P28647 whole entry)

Adenylate cyclase type 2 (Rattus norvegicus), sequence (P26769 whole entry): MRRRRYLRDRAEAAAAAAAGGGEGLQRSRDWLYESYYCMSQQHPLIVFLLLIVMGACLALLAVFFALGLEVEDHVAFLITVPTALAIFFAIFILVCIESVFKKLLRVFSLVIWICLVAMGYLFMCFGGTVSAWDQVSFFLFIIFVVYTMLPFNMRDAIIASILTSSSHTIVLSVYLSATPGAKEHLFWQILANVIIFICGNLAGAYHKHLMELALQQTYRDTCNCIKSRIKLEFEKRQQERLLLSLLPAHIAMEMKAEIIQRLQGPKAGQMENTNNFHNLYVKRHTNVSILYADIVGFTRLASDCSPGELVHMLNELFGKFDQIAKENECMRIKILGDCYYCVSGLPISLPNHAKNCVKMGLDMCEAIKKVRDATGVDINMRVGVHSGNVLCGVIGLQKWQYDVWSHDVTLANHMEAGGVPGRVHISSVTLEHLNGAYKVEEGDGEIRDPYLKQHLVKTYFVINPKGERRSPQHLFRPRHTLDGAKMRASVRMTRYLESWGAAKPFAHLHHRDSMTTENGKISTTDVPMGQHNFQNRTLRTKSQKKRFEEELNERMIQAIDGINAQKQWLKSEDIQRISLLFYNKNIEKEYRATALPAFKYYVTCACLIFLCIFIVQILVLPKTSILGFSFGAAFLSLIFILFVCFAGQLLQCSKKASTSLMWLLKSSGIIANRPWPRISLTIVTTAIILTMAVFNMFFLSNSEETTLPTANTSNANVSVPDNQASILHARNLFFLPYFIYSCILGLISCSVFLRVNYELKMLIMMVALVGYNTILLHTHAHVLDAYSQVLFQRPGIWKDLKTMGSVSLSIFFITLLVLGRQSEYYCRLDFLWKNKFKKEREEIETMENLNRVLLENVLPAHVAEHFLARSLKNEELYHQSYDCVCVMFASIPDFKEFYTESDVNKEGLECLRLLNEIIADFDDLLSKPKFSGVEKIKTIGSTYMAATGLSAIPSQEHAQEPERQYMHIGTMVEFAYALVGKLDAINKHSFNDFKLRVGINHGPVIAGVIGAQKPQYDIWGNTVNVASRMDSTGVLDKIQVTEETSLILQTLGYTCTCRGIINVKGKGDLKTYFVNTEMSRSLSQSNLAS

## O=c1c(O)c(-c2ccc(O)cc2O)oc2cc(O)cc(O)c12 [MORIN]
Adenosine A2 receptor
  Ki: 17.3 µM

## O=S(=O)(c1cccc2cnccc12)N1CCNCC1
Adenosine receptor A3 [1]
  Ki: 25 µM

## COc1cc(O)c2c(c1)OC(c1ccc(O)cc1)CC2=O (stereo unspecified)
Adenosine A2 receptor
  Ki: 35.6 µM

## O=c1cc(-c2ccccc2)oc2ccc(Cl)cc12
[2]
  inhibition: 28%
[3]
  Displacement: < 10%

## CCOc1ccc(-c2oc3cc(OCC)cc(O)c3c(=O)c2OCC)c(OCC)c1
[4]
  Displacement: < 10%
[3]
  Displacement: < 10%
[5]
  Ratio: > 40

## CCOc1c2ccoc2cc2oc(/C=C/c3ccccc3)cc(=O)c12
Adenosine receptor A3 [6]
  Ki: 12.3 µM
[7]
  inhibition: 40.9%
[8]
  inhibition: 21.2%
Adenosine A2 receptor
  Ki: 33.8 µM

## CCCOc1cc(OCCC)c2c(=O)c(OCCC)c(-c3ccccc3)oc2c1
[5]
  Ratio: 3.5

## O=c1c(Cl)c(-c2ccccc2)oc2ccc(Cl)cc12
Adenosine receptor A3 [1]
  Ki: 0.741 µM
Adenosine A2 receptor
  Ki: 54.5 µM
[2]
  inhibition: 15%
[5]
  Ratio: > 100

## CCOc1cc(O)c2c(=O)c(OCC)c(-c3ccccc3)oc2c1
Adenosine A2 receptor
  Ki: 63.8 µM

## CCOc1ccc(-c2oc3cc(OCC)cc(OCC)c3c(=O)c2OCC)c(OCC)c1
Adenosine A2 receptor
  Ki: 26.8 µM

## COc1cc(OC)c2c(=O)c(OC)c(-c3ccccc3)oc2c1
Adenosine A2 receptor
  Ki: 6.45 µM

## CCOc1cc(OCC)c2c(=O)c(OCC)c(-c3ccccc3)oc2c1
Adenosine receptor A3 [6]
  Ki: 18.2 µM
[7]
  inhibition: 19.1%
[8]
  inhibition: 2.2%
Adenosine A2 receptor
  Ki: 3.31 µM

## C=C1C(C)C2C(Cc3ccccc3)NC(=O)C23C(OC(C)=O)/C=C\C(C)(O)CC(C)C/C=C/C3C1O (stereo unspecified)
Adenosine receptor A3 [1]
  Ki: 23 µM

## COc1c2ccoc2cc2oc(/C=C/c3ccccc3)cc(=O)c12
Adenosine A2 receptor
  Ki: 11.5 µM
[5]
  Ratio: 0.37

## COc1c2ccoc2cc2oc(/C=C/C=C/c3ccccc3)cc(=O)c12
[4]
  Displacement: < 10%
[9]
  Displacement: < 10%
[3]
  Displacement: < 10%

## O=c1ccnc2ccccn12
Adenosine receptor A3 [1]
  Ki: 48 µM

## Cc1cc(C)c(-c2oc3ccc(Cl)cc3c(=O)c2Cl)c(C)c1
Adenosine receptor A3 [1]
  Ki: 5.24 µM
[2]
  inhibition: 37%
[3]
  Displacement: < 10%

## O=c1c(O)c(-c2ccccc2)oc2cc(O)cc(O)c12 [GALANGIN]
Adenosine A2 receptor
  Ki: 0.966 µM

## COc1c2ccoc2cc2oc(C=O)cc(=O)c12
[4]
  Displacement: < 10%
[10]
  inhibition: 25%
[5]
  Ratio: > 2

## COc1cc(OC)c(-c2oc3ccccc3c(=O)c2O)c(OC)c1
[3]
  Displacement: < 10%
[5]
  Ratio: 0.15

## COc1c2ccoc2cc2oc(/C=N/c3ccccc3)cc(=O)c12
[4]
  Displacement: < 10%
Adenosine receptor A3 [1]
  Ki: 9.18 µM
[3]
  Displacement: < 10%
[5]
  Ratio: > 20

## O=c1c(Cl)c(-c2ccccc2)oc2ccccc12
Adenosine receptor A1
  Ki: 2.48 µM
Adenosine receptor A3 [1]
  Ki: 11.5 µM
Adenosine A2 receptor
  Ki: 25.1 µM

## OC12CCCCC1=Nc1ccccc12 (stereo unspecified)
Adenosine receptor A3 [1]
  Ki: 22 µM

## COc1ccc(-c2oc3cc(OC)cc(OC)c3c(=O)c2OC)c(OC)c1
Adenosine A2 receptor
  Ki: 46.7 µM

## O=C1c2ccccc2OC(c2ccccc2O)C1O (stereo unspecified)
Adenosine receptor A1
  Ki: 91.9 µM
[9]; concentration not given here
  inhibition: 27%
[3]
  Displacement: < 10%
[5]
  Ratio: < 1

## CCOc1c2ccoc2cc2oc(/C=C/C=C/c3ccccc3)cc(=O)c12
[4]
  Displacement: < 10%
Adenosine receptor A3 [1]
  Ki: 45.5 µM
Adenosine A2 receptor
  Ki: 167 µM
[5]
  Ratio: > 4

## O=C1CC(c2ccc(O)cc2)Oc2ccccc21 (stereo unspecified) [4'-HYDROXY-FLAVANONE]
Adenosine receptor A1
  Ki: 11.5 µM
Adenosine receptor A3 [1]
  Ki: 42.8 µM
[11]
  inhibition: 35%

## O=C1CC(c2ccccc2O)Oc2ccccc21 (stereo unspecified) [2'-HYDROXY-FLAVANONE]
Adenosine A2 receptor
  Ki: 17.6 µM

## CSc1sc(C(=O)NN)c2c1C=CCC2
Adenosine receptor A3 [1]
  Ki: 13 µM

## Nc1nc2ncc(NCc3ccc(C(=O)NC(CCC(=O)O)C(=O)O)cc3)nc2c(=O)[nH]1 (stereo unspecified)
Adenosine receptor A3 [1]
  Ki: 28 µM

## COc1ccc2c(c1)C(=O)[C@H](O)[C@@H](/C=C/c1ccccc1)O2 (relative stereo)
[12]
  Displacement: < 10%
[13]
  inhibition: 43%
[7]
  inhibition: 39.2%
[8]
  inhibition: 25.9%
[3]
  Displacement: < 10%
[5]
  Ratio: > 8

## COc1c2ccoc2cc2oc(C)cc(=O)c12 [VISNAGIN]
Adenosine A2 receptor
  Ki: 42.4 µM
[2]
  inhibition: 36%

## OCCN(CCO)C1=NC(N2CCCCC2)c2nc(N(CCO)CCO)nc(N3CCCCC3)c2N1 (stereo unspecified)
Adenosine receptor A3 [1]
  Ki: 19 µM

## COc1cc2oc(-c3ccc(O)cc3O)c(CC=C(C)C)c(=O)c2c(O)c1/C=C/C(C)C [ARTOCARPIN]
Adenosine receptor A1
  Ki: 9.09 µM
Adenosine receptor A3 [1]
  Ki: 4.59 µM
[3]
  Displacement: < 10%

## O=c1cc(-c2ccccc2)oc2ccccc12 [FLAVONE]
Adenosine A2 receptor
  Ki: 3.45 µM
